According to ChEMBL document CHEMBL4732233, “Faropenem reacts with serine and metallo-β-lactamases to give multiple products” (Eur J Med Chem, 2021):

What was measured:
[1] = Drug metabolism assessed as OXA-23 (unknown origin)-mediated compound hydrolysis by measuring (S)-2-((1S,2R)-1-carboxy-2-hydroxypropyl)-5-(4-hydroxybutylidene)-2,5-dihydrothiazole-4-carboxylic acid formation at 2 mM incubated for 15 mins by 1H-NMR based analysis; assay type: ADME; details: bacteria, 0.25 h, 2000 µM
[2] = Drug metabolism assessed as OXA-48 (unknown origin)-mediated compound hydrolysis by measuring (S)-2-((1S,2R)-1-carboxy-2-hydroxypropyl)-5-(4-hydroxybutylidene)-2,5-dihydrothiazole-4-carboxylic acid formation at 5 mM incubated for 55 mins by 1H-NMR based analysis; assay type: ADME; details: bacteria, 5000 µM
How it was run: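 Reaction of OXA-48 (5 μM) with 5 mM faropenem for 55 min in 50 mM sodium phosphate pH 7.5, 10% (v/v) D2O. Products assigned from methyl group resonances in 700 MHz 1H NMR spectra.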

[3] = Drug metabolism assessed as VIM-1 (unknown origin)-mediated compound hydrolysis by measuring (S)-2-((1S,2R)-1-carboxy-2-hydroxypropyl)-5-(4-hydroxybutylidene)-2,5-dihydrothiazole-4-carboxylic acid formation at 5 mM incubated for 5 mins by 1H-NMR based analysis; assay type: ADME; details: bacteria, 5000 µM
[4] = Drug metabolism assessed as VIM-2 (unknown origin)-mediated compound hydrolysis by measuring (S)-2-((1S,2R)-1-carboxy-2-hydroxypropyl)-5-(4-hydroxybutylidene)-2,5-dihydrothiazole-4-carboxylic acid formation at 5 mM incubated for 5 mins by 1H-NMR based analysis; assay type: ADME; details: bacteria, 5000 µM
[5] = Drug metabolism assessed as NDM-1 (unknown origin)-mediated compound hydrolysis by measuring (S)-2-((1S,2R)-1-carboxy-2-hydroxypropyl)-5-(4-hydroxybutylidene)-2,5-dihydrothiazole-4-carboxylic acid formation at 5 mM incubated for 5 mins by 1H-NMR based analysis; assay type: ADME; details: bacteria, 5000 µM
How it was run: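 NDM-1 used at 5 μM with 5 mM faropenem, 5 min incubation, in 50 mM sodium phosphate, pH 7.5, 10% (v/v) D2O. Degradation products monitored by 700 MHz 1H NMR via methyl group signals.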

[6] = Drug metabolism assessed as KPC-2 (unknown origin)-mediated compound hydrolysis by measuring (S)-2-((1S,2R)-1-carboxy-2-hydroxypropyl)-5-(4-hydroxybutylidene)-2,5-dihydrothiazole-4-carboxylic acid formation at 5 mM incubated for 72 mins by 1H-NMR based analysis; assay type: ADME; details: bacteria, 1.2 h, 5000 µM
[7] = Drug metabolism assessed as L1 (unknown origin)-mediated compound hydrolysis by measuring (S)-2-((1S,2R)-1-carboxy-2-hydroxypropyl)-5-(4-hydroxybutylidene)-2,5-dihydrothiazole-4-carboxylic acid formation at 5 mM incubated for 5 mins by 1H-NMR based analysis; assay type: ADME; details: bacteria, 5000 µM
How it was run: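 L1 enzyme (125 nM) reacted with 5 mM faropenem for 5 min in 50 mM sodium phosphate pH 7.5 containing 10% (v/v) D2O. Product species assigned by 1H NMR (700 MHz) methyl resonances.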

[8] = Drug metabolism assessed as VIM-1 (unknown origin)-mediated compound hydrolysis by measuring (2R)-2-((1S,2R)-1-carboxy-2-hydroxypropyl)-5-((R)-tetrahydrofuran-2-yl)-2,5-dihydrothiazole-4-carboxylic acid formation at 5 mM incubated for 5 mins by 1H-NMR based analysis; assay type: ADME; details: bacteria, 5000 µM
[9] = Drug metabolism assessed as VIM-2 (unknown origin)-mediated compound hydrolysis by measuring (2R)-2-((1S,2R)-1-carboxy-2-hydroxypropyl)-5-((R)-tetrahydrofuran-2-yl)-2,5-dihydrothiazole-4-carboxylic acid formation at 5 mM incubated for 5 mins by 1H-NMR based analysis; assay type: ADME; details: bacteria, 5000 µM
Bacteria [10] = tested on: Bacteria
Bacteria [11] = tested on: Bacteria; remark: listed apart in the source
Bacteria [12] = tested on: Bacteria; remark: listed apart in the source
[13] = tested on: Mycobacterium tuberculosis H37Rv
Klebsiella pneumoniae [14] = tested on: Klebsiella pneumoniae
Bradyrhizobium japonicum [15] = details: USDA110
Bacteria [16] = tested on: Bacteria; remark: listed apart in the source
Bacteria [17] = tested on: Bacteria; remark: listed apart in the source
Bacteria [18] = tested on: Bacteria; remark: listed apart in the source
[19] = tested on: Mycobacterium tuberculosis H37Rv; remark: listed apart in the source
Klebsiella pneumoniae [20] = tested on: Klebsiella pneumoniae; remark: listed apart in the source
Bradyrhizobium japonicum [21] = details: USDA110; remark: listed apart in the source
Bacteria [22] = tested on: Bacteria; remark: listed apart in the source
Bacteria [23] = tested on: Bacteria; remark: listed apart in the source
Bacteria [24] = tested on: Bacteria; remark: listed apart in the source
[25] = tested on: Mycobacterium tuberculosis H37Rv; remark: listed apart in the source
Klebsiella pneumoniae [26] = tested on: Klebsiella pneumoniae; remark: listed apart in the source
Bradyrhizobium japonicum [27] = details: USDA110; remark: listed apart in the source

Compound: C[C@@H](O)[C@H]1C(=O)N2C(C(=O)O)=C([C@H]3CCCO3)S[C@H]12 [FAROPENEM]
- Drug metabolism [1]: Metabolite_Detected
- Drug metabolism [2]: Metabolite_Detected
- Drug metabolism [3]: Metabolite_Detected
- Drug metabolism [4]: Metabolite_Detected
- Drug metabolism [5]: Metabolite_Detected
- Drug metabolism [6]: Metabolite_Detected
- Drug metabolism [7]: Metabolite_Detected
- Drug metabolism [8]: Metabolite_Detected
- Drug metabolism [9]: Metabolite_Detected
- kcat (Bacteria [10]): 3.71 s⁻¹
- kcat (Bacteria [11]): 36.7 s⁻¹
- kcat (Bacteria [12]): 43.7 s⁻¹
- kcat [13]: 0.91 s⁻¹
- kcat (Klebsiella pneumoniae [14]): 14.7 s⁻¹
- kcat (Bradyrhizobium japonicum [15]): 2 s⁻¹
- Km (Bacteria [16]): 16.6 µM
- Km (Bacteria [17]): 5.11 µM
- Km (Bacteria [18]): 36.3 µM
- Km [19]: 23 µM
- Km (Klebsiella pneumoniae [20]): 99 µM
- Km (Bradyrhizobium japonicum [21]): 245 µM
- kcat/Km (Bacteria [22]): 220000 M⁻¹ s⁻¹
- kcat/Km (Bacteria [23]): 7.17e+06 M⁻¹ s⁻¹
- kcat/Km (Bacteria [24]): 1.2e+06 M⁻¹ s⁻¹
- kcat/Km [25]: 40000 M⁻¹ s⁻¹
- kcat/Km (Klebsiella pneumoniae [26]): 150000 M⁻¹ s⁻¹
- kcat/Km (Bradyrhizobium japonicum [27]): 8000 M⁻¹ s⁻¹
